Experimental data reported in ChEMBL document CHEMBL1136794, “l-2',3'-Didehydro-2',3'-dideoxy-3'-fluoronucleosides: synthesis, anti-HIV activity, chemical and enzymatic stability, and mechanism of resistance” (J Med Chem, 2003).
pEC50, pIC50: −log10 of the molar value.

How the values were obtained:
[1] = Cytotoxicity determined in uninfected PHA-stimulated human PBM cells (PBMCs), expressed as IC50; type: functional, cell-based; details: PBMC
Procedure, shortened: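 Uninfected PHA-stimulated PBM cells from seronegative donors, isolated by single-step Ficoll-Hypaque, were seeded at 5 × 10⁴ cells/well with 10-fold serial drug dilutions. After 5 days at 37 °C in 5% CO2, MTT dye was added overnight, formazan solubilized 5 h, and absorbance read at 570 nm.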

CCRF-CEM = experiment: Cytotoxicity determined in (T-lymphoblastoid cell line) CEM cells, expressed as IC50; type: functional, cell-based; details: Homo sapiens
Procedure, shortened: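 CEM T-lymphoblastoid cells were seeded in log phase at 2.5 × 10³ cells/well with 10-fold serial drug dilutions and incubated 4 days at 37 °C in 5% CO2. Viability was read as MTT reduction: dye added overnight, formazan solubilized 5 h, absorbance at 570 nm.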

Vero = experiment: Cytotoxicity determined in (african green monkey kidney) Vero cells, expressed as IC50; type: functional, cell-based; details: Chlorocebus sabaeus
Procedure, shortened: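 Vero cells were seeded in log phase at 5 × 10³ cells/well with 10-fold serial drug dilutions and incubated 3 days at 37 °C in 5% CO2. Viability was read by MTT: overnight dye incubation, 5 h solubilization, absorbance at 570 nm.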

[2] = Half life determined at pH 2 buffer solution; type: ADME
Procedure, shortened: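 Nucleosides were held in pH 2 buffer and followed by TLC every 10 min for the first 3 h, then up to 6 h, to estimate half-life.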

[3] = Activity against Lamivudine-resistant virus (HIV-1M184V) in human PBM cells, expressed as EC90; type: functional; details: PBMC
Procedure, shortened: (§1)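 PHA-stimulated (2-3 days) human PBM cells from seronegative donors, bulk-infected 1 h with molecular clones HIV-1 xxBru or M184V (100 TCID50/1 × 10⁷ cells in flask, or 200 TCID50/6 × 10⁵ cells/well in 24-well plate), then added to 10-fold serial compound dilutions. RPMI-1640 with IL-2 and DEAE-dextran; 5 days, 37 °C, 5% CO₂. Supernatant RT activity read out; EC50/EC90 by median effect method.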

[4] = Activity against Lamivudine-resistant virus (HIV-1M184V) in human PBM cells, expressed as EC50; type: functional, cell-based; procedure, shortened: as §1
[5] = Activity against wild-type virus (HIV-1XXBRU) in human PBM cells, expressed as EC50
[6] = Fold increase ratio of HIV-1M184V to HIV-1XXBRU; type: functional
Procedure, shortened: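 PHA-stimulated PBM cells were infected for 1 h with the molecular clones HIV-1 xxBru (wild type) or HIV-1 M184Vpitt, then cultured 5 days with 10-fold serial dilutions. EC50 came from supernatant RT activity by the median effect method, and the ratio was taken as mutant EC50 over wild-type EC50.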

Cc1cn([C@H]2CC(F)(F)[C@H](CO)O2)c(=O)[nH]c1=O
pIC50 [1]: < 4.00 | pIC50 (CCRF-CEM): < 4.00 | pIC50 (Vero): < 4.00

Nc1nc(O)c2ncn([C@H]3C=C(F)[C@H](CO)O3)c2n1
pIC50 [1]: < 4.00 | pIC50 (CCRF-CEM): < 4.00 | pIC50 (Vero): < 4.00

O=c1ccn([C@H]2C=C(F)[C@H](CO)O2)c(=O)[nH]1
pIC50 [1]: < 4.00 | pIC50 (CCRF-CEM): < 4.00 | pIC50 (Vero): < 4.00

Nc1ccn([C@@H]2CC[C@H](CO)O2)c(=O)n1
half-life [2]: 1 h | EC90 [3]: 28.2 µM | pEC50 [4]: 5.54 | pEC50 [5]: 6.77 | FI [6]: 17

OC[C@@H]1O[C@@H](n2cnc3c(O)ncnc32)CC1(F)F
pIC50 [1]: < 4.00 | pIC50 (CCRF-CEM): < 4.00 | pIC50 (Vero): < 4.00

Nc1ncnc2c1ncn2[C@@H]1CC(F)(F)[C@H](CO)O1
pIC50 [1]: < 4.00 | pIC50 (CCRF-CEM): < 4.00 | pIC50 (Vero): < 4.00

O=c1nc(O)ccn1[C@@H]1C=C(F)[C@H](CO)O1
pIC50 [1]: < 4.00 | pIC50 (CCRF-CEM): 4.52 | pIC50 (Vero): < 4.00

O=c1nc(O)ccn1[C@@H]1CC(F)(F)[C@H](CO)O1
pIC50 [1]: < 4.00 | pIC50 (CCRF-CEM): < 4.00 | pIC50 (Vero): < 4.00

OC[C@@H]1O[C@H](n2cnc3c(O)ncnc32)CC1(F)F
pIC50 [1]: < 4.00 | pIC50 (CCRF-CEM): < 4.00 | pIC50 (Vero): < 4.00

O=c1nc(O)ccn1[C@H]1CC(F)(F)[C@H](CO)O1
pIC50 [1]: < 4.00 | pIC50 (CCRF-CEM): < 4.00 | pIC50 (Vero): < 4.00

Nc1ccn([C@@H]2CC(F)(F)[C@H](CO)O2)c(=O)n1
pIC50 [1]: < 4.00 | pIC50 (CCRF-CEM): < 4.00 | pIC50 (Vero): < 4.00

Nc1ncnc2c1ncn2[C@H]1CC(F)(F)[C@H](CO)O1
pIC50 [1]: < 4.00 | pIC50 (CCRF-CEM): < 4.00 | pIC50 (Vero): < 4.00

Cc1cn([C@H]2C[C@H](N=[N+]=[N-])[C@@H](CO)O2)c(=O)[nH]c1=O [ZIDOVUDINE]
EC90 [3]: 0.025 µM | pEC50 [4]: 8.52 | pEC50 [5]: 8.00 | FI [6]: 0.3

Cc1cn([C@@H]2CC(F)(F)[C@H](CO)O2)c(=O)nc1O
pIC50 [1]: < 4.00 | pIC50 (CCRF-CEM): < 4.00 | pIC50 (Vero): < 4.00

Nc1nc(=O)n([C@@H]2CC(F)(F)[C@H](CO)O2)cc1F
pIC50 [1]: < 4.00 | pIC50 (CCRF-CEM): < 4.00 | pIC50 (Vero): < 4.00

Nc1nc(=O)n([C@H]2CC(F)(F)[C@H](CO)O2)cc1F
pIC50 [1]: < 4.00 | pIC50 (CCRF-CEM): < 4.00 | pIC50 (Vero): < 4.00

Nc1nc(O)c2ncn([C@H]3CC(F)(F)[C@H](CO)O3)c2n1
pIC50 [1]: < 4.00 | pIC50 (CCRF-CEM): < 4.00 | pIC50 (Vero): < 4.00

Nc1ccn([C@@H]2CS[C@H](CO)O2)c(=O)n1 [LAMIVUDINE]
EC90 [3]: > 100 µM | pEC50 [4]: < 4.00 | pEC50 [5]: 7.46 | FI [6]: > 2860

Nc1nc(=O)n([C@H]2C=C(F)[C@H](CO)O2)cc1F
pIC50 [1]: < 4.00 | pIC50 (CCRF-CEM): < 4.00 | pIC50 (Vero): < 4.00

Nc1ccn([C@@H]2C=C(F)[C@H](CO)O2)c(=O)n1
half-life [2]: 48 h | EC90 [3]: 15.7 µM | pIC50 [1]: 4.06 | pEC50 [4]: 5.62 | pIC50 (CCRF-CEM): < 4.00 | pEC50 [5]: 7.64 | pIC50 (Vero): < 4.00 | FI [6]: 104

Nc1ncnc2c1ncn2[C@@H]1C=C(F)[C@H](CO)O1
pIC50 [1]: < 4.00 | pIC50 (CCRF-CEM): < 4.00 | pIC50 (Vero): < 4.00

OC[C@H]1O[C@@H](n2cnc3c(O)ncnc32)C=C1F
pIC50 [1]: < 4.00 | pIC50 (CCRF-CEM): < 4.00 | pIC50 (Vero): < 4.00

Nc1nc(O)c2ncn([C@@H]3CC(F)(F)[C@H](CO)O3)c2n1
pIC50 [1]: < 4.00 | pIC50 (CCRF-CEM): < 4.00 | pIC50 (Vero): < 4.00

Nc1nc(O)c2ncn([C@@H]3C=C(F)[C@H](CO)O3)c2n1
pIC50 [1]: 4.76 | pIC50 (CCRF-CEM): 4.23 | pIC50 (Vero): 4.44

Cc1cn([C@H]2C=C(F)[C@H](CO)O2)c(=O)nc1O
pIC50 [1]: < 4.00 | pIC50 (CCRF-CEM): < 4.00 | pIC50 (Vero): < 4.00

Nc1ccn([C@H]2CC(F)(F)[C@H](CO)O2)c(=O)n1
pIC50 [1]: < 4.00 | pIC50 (CCRF-CEM): < 4.00 | pIC50 (Vero): < 4.00

Cc1cn([C@@H]2C=C(F)[C@H](CO)O2)c(=O)nc1O
pIC50 [1]: < 4.00 | pIC50 (CCRF-CEM): < 4.00 | pIC50 (Vero): < 4.00

Nc1nc(=O)n([C@@H]2C=C(F)[C@H](CO)O2)cc1F
EC90 [3]: 67.4 µM | pIC50 [1]: < 4.00 | pEC50 [4]: 4.96 | pIC50 (CCRF-CEM): < 4.00 | pEC50 [5]: 8.05 | pIC50 (Vero): < 4.00 | FI [6]: 1210

Nc1ccn([C@H]2C=C(F)[C@H](CO)O2)c(=O)n1
pIC50 [1]: < 4.00 | pIC50 (CCRF-CEM): < 4.00 | pIC50 (Vero): < 4.00

Nc1ncnc2c1ncn2[C@H]1C=C(F)[C@H](CO)O1
pIC50 [1]: < 4.00 | pIC50 (CCRF-CEM): < 4.00 | pIC50 (Vero): < 4.00
